Test results taken from ChEMBL document CHEMBL4689842, “EUbOPEN Chemogenomics Library wave 1” (2021).

Test system: Fibroblast
Assay: Multiplex assay against human fibroblast
Format: toxicity, cell-based
Procedure, shortened: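 Phenotypes for tubulin, mitochondrial mass and membrane permeability are expressed as per cents of healthy-nucleus cells. Cells were stained live at seeding with Hoechst33342, BioTracker Green Microtubule Cytoskeleton Dye, MitoTracker Red and Annexin V Alexa Fluor 680, then imaged after compound addition on a CQ1 microscope at 37°C and 5% CO2. Machine-learning gating in CellPathfinder separated Hoechst high-intensity objects from normal cells, divided normal cells by nuclear state (healthy, pyknosed, fragmented) and divided pyknosed cells into mitotic or apoptotic.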

[1] = 12 h, 1 µM, compound concentration 1 uM, replicate 1
[2] = 12 h, 1 µM, compound concentration 1 uM, replicate 2
[3] = 12 h, 10 µM, compound concentration 10 uM, replicate 1
[4] = 12 h, 10 µM, compound concentration 10 uM, replicate 2
[5] = 24 h, 1 µM, compound concentration 1 uM, replicate 1
[6] = 24 h, 1 µM, compound concentration 1 uM, replicate 2
[7] = 24 h, 10 µM, compound concentration 10 uM, replicate 1
[8] = 24 h, 10 µM, compound concentration 10 uM, replicate 2
[9] = 48 h, 1 µM, compound concentration 1 uM, replicate 1
[10] = 48 h, 1 µM, compound concentration 1 uM, replicate 2
[11] = 48 h, 10 µM, compound concentration 10 uM, replicate 1
[12] = 48 h, 10 µM, compound concentration 10 uM, replicate 2

COc1cc2ncn(-c3cc(OCc4ccccc4C(F)(F)F)c(C(N)=O)s3)c2cc1OC [GW843682X]
Population Apoptotic (%) [1]: 62% | Population Fragmented Nuclei (%) [1]: 29% | Population Healthy Nuclei (%) [1]: 40% | Population Hoechst High Intensity Objects (%) [1]: 14% | Population Membrane Permeable-Phenotype (%) [1]: 28% | Population Mitochondria Different-Phenotype (%) [1]: 2% | Population Mitotic Cells (%) [1]: 37% | Population Normal (%) [1]: 85% | Population Pyknosed Nuclei (%) [1]: 29% | Population Tubulin-Different-Phenotype (%) [1]: 54% | Total Cell Count [1]: 145 | Population Apoptotic (%) [2]: 50% | Population Fragmented Nuclei (%) [2]: 9% | Population Healthy Nuclei (%) [2]: 80% | Population Hoechst High Intensity Objects (%) [2]: 10% | Population Membrane Permeable-Phenotype (%) [2]: 12% | Population Mitochondria Different-Phenotype (%) [2]: 10% | Population Mitotic Cells (%) [2]: 50% | Population Normal (%) [2]: 89% | Population Pyknosed Nuclei (%) [2]: 9% | Population Tubulin-Different-Phenotype (%) [2]: 20% | Total Cell Count [2]: 83 | Population Apoptotic (%) [3]: 54% | Population Fragmented Nuclei (%) [3]: 18% | Population Healthy Nuclei (%) [3]: 40% | Population Hoechst High Intensity Objects (%) [3]: 17% | Population Membrane Permeable-Phenotype (%) [3]: 19% | Population Mitochondria Different-Phenotype (%) [3]: 29% | Population Mitotic Cells (%) [3]: 45% | Population Normal (%) [3]: 82% | Population Pyknosed Nuclei (%) [3]: 41% | Population Tubulin-Different-Phenotype (%) [3]: 88% | Total Cell Count [3]: 182 | Population Apoptotic (%) [4]: 50% | Population Fragmented Nuclei (%) [4]: 13% | Population Healthy Nuclei (%) [4]: 75% | Population Hoechst High Intensity Objects (%) [4]: 6% | Population Membrane Permeable-Phenotype (%) [4]: 25% | Population Mitochondria Different-Phenotype (%) [4]: 88% | Population Mitotic Cells (%) [4]: 50% | Population Normal (%) [4]: 93% | Population Pyknosed Nuclei (%) [4]: 11% | Population Tubulin-Different-Phenotype (%) [4]: 98% | Total Cell Count [4]: 68 | Population Apoptotic (%) [5]: 61% | Population Fragmented Nuclei (%) [5]: 27% | Population Healthy Nuclei (%) [5]: 45% | Population Hoechst High Intensity Objects (%) [5]: 16% | Population Membrane Permeable-Phenotype (%) [5]: 28% | Population Mitochondria Different-Phenotype (%) [5]: 7% | Population Mitotic Cells (%) [5]: 38% | Population Normal (%) [5]: 83% | Population Pyknosed Nuclei (%) [5]: 26% | Population Tubulin-Different-Phenotype (%) [5]: 66% | Total Cell Count [5]: 139 | Population Apoptotic (%) [6]: 55% | Population Fragmented Nuclei (%) [6]: 11% | Population Healthy Nuclei (%) [6]: 74% | Population Hoechst High Intensity Objects (%) [6]: 5% | Population Membrane Permeable-Phenotype (%) [6]: 10% | Population Mitochondria Different-Phenotype (%) [6]: 19% | Population Mitotic Cells (%) [6]: 44% | Population Normal (%) [6]: 94% | Population Pyknosed Nuclei (%) [6]: 14% | Population Tubulin-Different-Phenotype (%) [6]: 17% | Total Cell Count [6]: 85 | Population Apoptotic (%) [7]: 74% | Population Fragmented Nuclei (%) [7]: 14% | Population Healthy Nuclei (%) [7]: 41% | Population Hoechst High Intensity Objects (%) [7]: 21% | Population Membrane Permeable-Phenotype (%) [7]: 25% | Population Mitochondria Different-Phenotype (%) [7]: 32% | Population Mitotic Cells (%) [7]: 25% | Population Normal (%) [7]: 78% | Population Pyknosed Nuclei (%) [7]: 43% | Population Tubulin-Different-Phenotype (%) [7]: 94% | Total Cell Count [7]: 171 | Population Apoptotic (%) [8]: 50% | Population Fragmented Nuclei (%) [8]: 13% | Population Healthy Nuclei (%) [8]: 69% | Population Hoechst High Intensity Objects (%) [8]: 9% | Population Membrane Permeable-Phenotype (%) [8]: 41% | Population Mitochondria Different-Phenotype (%) [8]: 91% | Population Mitotic Cells (%) [8]: 50% | Population Normal (%) [8]: 90% | Population Pyknosed Nuclei (%) [8]: 17% | Population Tubulin-Different-Phenotype (%) [8]: 97% | Total Cell Count [8]: 67 | Population Apoptotic (%) [9]: 52% | Population Fragmented Nuclei (%) [9]: 39% | Population Healthy Nuclei (%) [9]: 38% | Population Hoechst High Intensity Objects (%) [9]: 18% | Population Membrane Permeable-Phenotype (%) [9]: 21% | Population Mitochondria Different-Phenotype (%) [9]: 7% | Population Mitotic Cells (%) [9]: 47% | Population Normal (%) [9]: 81% | Population Pyknosed Nuclei (%) [9]: 21% | Population Tubulin-Different-Phenotype (%) [9]: 65% | Total Cell Count [9]: 130 | Population Apoptotic (%) [10]: 75% | Population Fragmented Nuclei (%) [10]: 22% | Population Healthy Nuclei (%) [10]: 73% | Population Hoechst High Intensity Objects (%) [10]: 9% | Population Membrane Permeable-Phenotype (%) [10]: 13% | Population Mitochondria Different-Phenotype (%) [10]: 1% | Population Mitotic Cells (%) [10]: 25% | Population Normal (%) [10]: 90% | Population Pyknosed Nuclei (%) [10]: 3% | Population Tubulin-Different-Phenotype (%) [10]: 53% | Total Cell Count [10]: 120 | Population Apoptotic (%) [11]: 61% | Population Fragmented Nuclei (%) [11]: 27% | Population Healthy Nuclei (%) [11]: 45% | Population Hoechst High Intensity Objects (%) [11]: 19% | Population Membrane Permeable-Phenotype (%) [11]: 24% | Population Mitochondria Different-Phenotype (%) [11]: 13% | Population Mitotic Cells (%) [11]: 38% | Population Normal (%) [11]: 80% | Population Pyknosed Nuclei (%) [11]: 27% | Population Tubulin-Different-Phenotype (%) [11]: 95% | Total Cell Count [11]: 177 | Population Apoptotic (%) [12]: 50% | Population Fragmented Nuclei (%) [12]: 29% | Population Healthy Nuclei (%) [12]: 55% | Population Hoechst High Intensity Objects (%) [12]: 16% | Population Membrane Permeable-Phenotype (%) [12]: 6% | Population Mitochondria Different-Phenotype (%) [12]: 21% | Population Mitotic Cells (%) [12]: 50% | Population Normal (%) [12]: 83% | Population Pyknosed Nuclei (%) [12]: 14% | Population Tubulin-Different-Phenotype (%) [12]: 92% | Total Cell Count [12]: 162
